The source made the active and inactive calls. The calls are words filed in the database; no cut-off is given here.

In data set [1] the test system is Coxsackievirus B4. The data set can be described thus: Antiviral activity against Coxsackievirus B4 infected in HeLa cells assessed as inhibition of virus-induced cytopathic effect at 100 uM by MTS assay. The class given is functional, organism-based. Put shortly: (§1)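 HeLa cells were infected with the virus, and compounds were tested up to 100 μM. EC50 is the concentration that halves virus-induced cytopathic effect, read by visual CPE scoring or by MTS formazan colorimetric viability measurement.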

Another data set relates to MDCK. The data set can be described thus: Cytotoxicity against MDCK cells assessed as decrease in cell viability upto 100 uM by MTS assay. The data set is classed as cell-based, Canis lupus familiaris. As to conditions: dog.
The test system of another data set is Human respirovirus 3. Nature of the data set: Antiviral activity against Parainfluenza 3 virus infected in Vero cells assessed as inhibition of virus-induced cytopathic effect at 100 uM by MTS assay. The data set is classed as functional, organism-based. Summed up:
(§2)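 Vero cell monolayers were infected with the virus in cell-based CPE assays. EC50 is the concentration giving 50% inhibition of virus-induced cytopathic effect, scored visually or by MTS formazan colorimetric cell-viability read-out. The highest concentration tested was 100 μM for most compounds and lower for a few.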

Data set [2] relates to Coxsackievirus B4. The data set can be described thus: Antiviral activity against Coxsackievirus B4 infected in Vero cells assessed as inhibition of virus-induced cytopathic effect at 100 uM by MTS assay. The class given is functional, organism-based. Put shortly:
as §2

The nature of data set [3]: Cytotoxicity against CRFK cells assessed as decrease in cell viability upto 100 uM by MTS assay. The class given is cell-based, Felis catus. To be noted: cat.
Data set [4] concerns Mammalian orthoreovirus 1. Nature of the data set: Antiviral activity against Reovirus1 infected in Vero cells assessed as inhibition of virus-induced cytopathic effect at 100 uM by MTS assay. The data set is classed as functional, organism-based. Put shortly:
as §2

For the next data set, the system named is HEL. Nature of the data set: Cytotoxicity against HEL cells assessed as decrease in cell viability upto 100 uM by MTS assay. The data set is classed as cell-based. To be noted: human.
Data set [5] can be described thus: Cytotoxicity against african green monkey Vero cells assessed as alteration in cell morphology by MTS assay. The data set is classed as cell-based. As to conditions: chlorocebus sabaeus. Summed up:
(§3)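 Uninfected host cells were exposed to compound and examined under the microscope. MCC was the minimal compound concentration causing a microscopically detectable change in normal cell morphology.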

In a further data set the test system is Feline coronavirus. The data set can be described thus: Antiviral activity against feline coronavirus infected in CRFK cells assessed as inhibition of virus-induced cytopathic effect at 100 uM by MTS assay. The data set is classed as functional, organism-based.
Data set [6] has as its system Respiratory syncytial virus. Nature of the data set: Antiviral activity against respiratory syncytial virus infected in HeLa cells assessed as inhibition of virus-induced cytopathic effect at 100 uM by MTS assay. The data set is classed as functional, organism-based. Put shortly:
as §1

The subject of the next data set is Human alphaherpesvirus 1. Nature of the data set: Antiviral activity against HSV1 virus infected in HEL cells assessed as inhibition of virus-induced cytopathic effect at 100 uM by MTS assay. The data set is classed as functional, organism-based.
Data set [7] deals with Punta Toro virus. The data set can be described thus: Antiviral activity against Punta Toro virus infected in Vero cells assessed as inhibition of virus-induced cytopathic effect at 100 uM by MTS assay. The class given is functional, organism-based. Summed up: as §2
The subject of data set [8] is HeLa. The data set can be described thus: Cytotoxicity against human HeLa cells assessed as decrease in cell viability upto 100 uM by MTS assay. The data set is classed as functional, cell-based. Put shortly: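 Uninfected HeLa host cells were tested up to 100 μM. CC50 is the concentration causing a 50% drop in cell viability by colorimetric formazan-based MTS assay. Alternatively, MCC is the minimal concentration giving microscopically detectable alteration of normal cell morphology.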

A further data set concerns Felid alphaherpesvirus 1. Nature of the data set: Antiviral activity against feline herpes virus infected in CRFK cells assessed as inhibition of virus-induced cytopathic effect at 100 uM by MTS assay. The class given is functional, organism-based.
The next data set relates to Human alphaherpesvirus 2. The data set can be described thus: Antiviral activity against HSV2 virus infected in HEL cells assessed as inhibition of virus-induced cytopathic effect at 100 uM by MTS assay. The data set is classed as functional, organism-based.
A further data set has as its system Sindbis virus. Nature of the data set: Antiviral activity against Sindbis virus infected in Vero cells assessed as inhibition of virus-induced cytopathic effect at 100 uM by MTS assay. The class given is functional, organism-based. Summed up: as §2
A short description of data set [9]: Cytotoxicity against CRFK cells assessed as decrease in cell viability by MTS assay. The class given is cell-based, Felis catus. To be noted: cat. Summed up: (§4)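 Uninfected host cells were exposed to compound. CC50 was taken as the concentration giving a 50% fall in cell viability, measured by a colorimetric formazan-based MTS assay.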
The subject of data set [10] is Punta Toro virus. Nature of the data set: Antiviral activity against Punta Toro virus infected in Vero cells assessed as inhibition of virus-induced cytopathic effect by MTS assay. The data set is classed as functional, organism-based. Put shortly:
(§5)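 Vero cell monolayers infected with Coxsackie B4 virus or Punta Toro virus, with test compounds at up to 100 μM. EC50 is the concentration giving 50% inhibition of virus-induced cytopathic effect (CPE), scored visually or from cell viability by the colorimetric formazan-based MTS assay.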

Data set [11] concerns Coxsackievirus B4. The data set can be described thus: Antiviral activity against Coxsackievirus B4 infected in Vero cells assessed as inhibition of virus-induced cytopathic effect by MTS assay. The class given is functional, organism-based. To be noted: Enterovirus B. Summed up:
as §5

Data set [12] can be described thus: Cytotoxicity against MDCK cells assessed as decrease in cell viability by MTS assay. The data set is classed as cell-based, Canis lupus familiaris. As to conditions: dog. Summed up: as §4
Data set [13] is described as follows: Cytotoxicity against MDCK cells assessed as alteration in cell morphology by MTS assay. The data set is classed as cell-based, Canis lupus familiaris. To be noted: dog. Summed up:
as §3

Data set [14] relates to HeLa. The data set can be described thus: Cytotoxicity against human HeLa cells assessed as alteration in cell morphology by MTS assay. The class given is functional. Summed up:
(§6)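 Uninfected host cells (HEL or HeLa) exposed to compounds […]. The minimal cytotoxic concentration (MCC) is the lowest concentration causing a microscopically detectable change in normal cell morphology. CC50 is the concentration giving a 50% fall in cell viability by the colorimetric formazan-based MTS assay.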

Data set [15] in a line: Cytotoxicity against HEL cells assessed as alteration in cell morphology by MTS assay. The data set is classed as cell-based. To be noted: human. Summed up:
as §6

The next data set relates to Vero. Nature of the data set: Cytotoxicity against african green monkey Vero cells assessed as decrease in cell viability upto 100 uM by MTS assay. The class given is cell-based. To be noted: chlorocebus sabaeus.

On to `CC(=O)Nc1ccc(S(=O)(=O)N(CCOC(=O)C(C)(C)C)Cn2ccc(=O)[nH]c2=O)cc1`, for which the result (in the data set with Coxsackievirus B4 [1]; in the data set on Human respirovirus 3; in the data set on Coxsackievirus B4 [2]; in data set [4]; with Feline coronavirus; in [6]) was inactive. For the same compound, the outcome in the data set on Human alphaherpesvirus 1, with Punta Toro virus [7], in the data set on HeLa [8], with Felid alphaherpesvirus 1, in the data set on Human alphaherpesvirus 2 and with Sindbis virus was inactive. Also, the Activity result (with MDCK; in data set [3]; with HEL) was “Not Active” throughout. Besides, in data set [5], the MCC came to 40 µM.
For `CC(C)(C)C(=O)OCCN(Cn1cc(F)c(=O)[nH]c1=O)S(=O)(=O)c1cccc([N+](=O)[O-])c1`, the result (in the data set with Coxsackievirus B4 [1]; in the data set with Human respirovirus 3; in data set [4]; in the data set with Feline coronavirus; in data set [6]; in the data set with Human alphaherpesvirus 1) was inactive. For the same compound, the outcome in the data set with HeLa [8], in the data set with Felid alphaherpesvirus 1, in the data set on Human alphaherpesvirus 2 and with Sindbis virus was inactive. For the same compound, the CC50 in data set [9] is 95 µM; in data set [12], above 100 µM. Besides, the EC50 in the data set on Punta Toro virus [10] and with Coxsackievirus B4 [11] was 100 µM in each case. For the same compound, the Activity entry with HEL is on record as “Not Active”. Besides, the MCC in data set [13] is at least 100 µM.
For `Nc1ncnc2c1ncn2C[C@H](O)CO` [(S)-DHPA], the MCC (with HeLa [14]; in [5]) was above 250 µM in each case.
In the case of `Nc1nc2c(ncn2COCCO)c(=O)[nH]1` [ACYCLOVIR], in data set [15], the MCC is above 250 µM.
In the case of `CC(=O)Nc1ccc(S(=O)(=O)N(CCOC(=O)C(C)(C)C)Cn2cc(C)c(=O)[nH]c2=O)cc1`, the result (with Coxsackievirus B4 [1]; in the data set on Human respirovirus 3; in the data set on Coxsackievirus B4 [2]; in data set [4]; in the data set with Feline coronavirus; in data set [6]) was inactive. The outcome in the data set with Human alphaherpesvirus 1, with Punta Toro virus [7], in the data set with HeLa [8], with Felid alphaherpesvirus 1, in the data set on Human alphaherpesvirus 2 and with Sindbis virus was inactive. Moreover, the Activity result (with MDCK; in [3]; in the data set on HEL) was “Not Active” in each case. Further, the MCC in data set [5] is 40 µM.
Regarding `NC(=O)c1ncn([C@@H]2O[C@H](CO)[C@@H](O)[C@H]2O)n1` [RIBAVIRIN], the MCC is above 250 µM in the data set on HeLa [14], above 250 µM in data set [15], above 250 µM in data set [5] and 100 µM in data set [13]. Further, the CC50 in data set [12] was above 100 µM.
With `CC(C)(C)C(=O)OCCN(Cn1cc(F)c(=O)[nH]c1=O)S(=O)(=O)c1ccc([N+](=O)[O-])cc1`, the result (in the data set on Coxsackievirus B4 [1]; with Human respirovirus 3; in the data set on Coxsackievirus B4 [2]; in data set [4]; in the data set with Feline coronavirus; in [6]) was inactive. For the same compound, the outcome with Human alphaherpesvirus 1, in the data set on Punta Toro virus [7], in the data set on HeLa [8], in the data set on Felid alphaherpesvirus 1, in the data set on Human alphaherpesvirus 2 and with Sindbis virus was inactive. For the same compound, the CC50 in data set [9] worked out at 44 µM; in [12] it was 69 µM. Moreover, the Activity result with HEL is given as “Not Active”. Also, in data set [13], the MCC is 20 µM.
With `Nc1nc(O)c2ncn(COC(CO)CO)c2n1` [GANCICLOVIR], the MCC in data set [15] was above 100 µM. Also, the CC50 in data set [9] is above 100 µM.
On to `CC(C)(C)C(=O)OCCN(Cn1cc(F)c(=O)[nH]c1=O)S(=O)(=O)c1ccccc1[N+](=O)[O-]`, for which the result (in the data set with Coxsackievirus B4 [1]; in the data set with Human respirovirus 3; with Coxsackievirus B4 [2]; in [4]; in the data set on Feline coronavirus; in data set [6]) was inactive. Besides, the outcome with Human alphaherpesvirus 1, in the data set on Punta Toro virus [7], in the data set on HeLa [8], in the data set on Felid alphaherpesvirus 1, in the data set on Human alphaherpesvirus 2 and in the data set with Sindbis virus was inactive. Moreover, the CC50 in [9] was 14 µM; in data set [12] it was above 100 µM. Further, the Activity entry in the data set on HEL is “Not Active”. The MCC in data set [13] is 4 µM.
In the case of `O=c1[nH]c(=O)n([C@H]2C[C@H](O)[C@@H](CO)O2)cc1/C=C/Br` [BRIVUDINE], the MCC (in the data set with HeLa [14]; in [15]; in [5]) was above 250 µM each time.
Take `CC(=O)Nc1ccc(S(=O)(=O)N(CCO)Cn2ccc(=O)[nH]c2=O)cc1`: the outcome (in the data set on Coxsackievirus B4 [1]; in the data set with Human respirovirus 3; in the data set on Coxsackievirus B4 [2]; in data set [4]; with Feline coronavirus; in data set [6]) was inactive. Moreover, the result in the data set on Human alphaherpesvirus 1, in the data set with Punta Toro virus [7], in the data set with HeLa [8], in the data set with Felid alphaherpesvirus 1, in the data set with Human alphaherpesvirus 2 and in the data set on Sindbis virus was inactive. In addition, the Activity entry (in the data set on Vero; in the data set on MDCK; in [3]; in the data set with HEL) was “Not Active” in each case.
As for `Cc1cn(CN(CCOC(=O)C(C)(C)C)S(=O)(=O)c2ccccc2[N+](=O)[O-])c(=O)[nH]c1=O`, the outcome (with Coxsackievirus B4 [1]; in the data set with Human respirovirus 3; in [4]; with Feline coronavirus; in [6]; with Human alphaherpesvirus 1) was inactive. Further, the result with HeLa [8], in the data set with Felid alphaherpesvirus 1, in the data set on Human alphaherpesvirus 2 and in the data set with Sindbis virus was inactive. Moreover, the Activity entry (with MDCK; in [3]; with HEL) was “Not Active” in each case. The EC50 with Punta Toro virus [10] and in the data set on Coxsackievirus B4 [11] was 100 µM throughout.

For the origin of these results see ChEMBL document CHEMBL1144203, “Synthesis and antiviral evaluation of acyclic azanucleosides developed from sulfanilamide as a lead structure” (Bioorg Med Chem, 2008).
